Test results: ChEMBL document CHEMBL1255391, “Rates and mechanisms of resistance development in Mycobacterium tuberculosis to a novel diarylquinoline ATP synthase inhibitor” (2010)
In brackets after ≈: the same amount, converted by molar mass.

Columns and labels:
Assay type in all cases: functional
[1] = test system: Mycobacterium tuberculosis; experiment: Antimicrobial activity against drug-susceptible Mycobacterium tuberculosis H37Rv
[2] = test system: Mycobacterium tuberculosis; experiment: Antimicrobial activity against drug-susceptible Mycobacterium tuberculosis H37Rv expressing wild type atpE selected after 30 times MIC drug exposure
How it was run: (§1)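 Each resistant mutant clone (one colony picked per independent fluctuation culture selected on drug agar) is suspended in PBS, sonicated and applied by 96-pin replicator. Nonselective and rifampin control plates are included. Plates are read after 4 weeks; MIC is the lowest concentration with no visible growth.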

[3] = test system: Mycobacterium tuberculosis; experiment: Antimicrobial activity against drug-susceptible Mycobacterium tuberculosis Mycobacterium tuberculosis H37Rv expressing wild type atpE and F0 operon selected after 10 times MIC drug exposure; how it was run: as §1
[4] = test system: Mycobacterium tuberculosis; experiment: Antimicrobial activity against drug-susceptible Mycobacterium tuberculosis isolate 6 expressing wild type atpE selected after 10 times MIC drug exposure; how it was run: as §1
[5] = test system: Mycobacterium tuberculosis; experiment: Antimicrobial activity against drug-susceptible Mycobacterium tuberculosis H37Rv expressing wild type atpE selected after 10 times MIC drug exposure; how it was run: as §1
[6] = test system: Mycobacterium tuberculosis; experiment: Antimicrobial activity against drug-susceptible Mycobacterium tuberculosis isolate 4 expressing wild type atpE selected after 10 times MIC drug exposure; how it was run: as §1
[7] = test system: Mycobacterium tuberculosis; experiment: Antimicrobial activity against drug-susceptible Mycobacterium tuberculosis isolate 4 expressing wild type atpE and F0 operon selected after 10 times MIC drug exposure; how it was run: as §1
[8] = test system: Mycobacterium tuberculosis; experiment: Antimicrobial activity against drug-susceptible Mycobacterium tuberculosis isolate 6 expressing wild type atpE selected after 30 times MIC drug exposure; how it was run: as §1

**Q.** For `COc1nc2ccc(Br)cc2cc1[C@@H](c1ccccc1)[C@@](O)(CCN(C)C)c1cccc2ccccc12` [BEDAQUILINE], which MIC [1] is on record?
**A.** 0.03 µg/mL (≈ 0.054 µM)

**Q.** What about the MIC [2] of the same compound?
**A.** 0.24 µg/mL (≈ 0.432 µM)

**Q.** And the MIC [3]?
**A.** 0.48 µg/mL (≈ 0.864 µM)

**Q.** What about the MIC [4] of the same compound?
**A.** 0.24 µg/mL (≈ 0.432 µM)

**Q.** And the MIC [5]?
**A.** 0.48 µg/mL (≈ 0.864 µM)

**Q.** And the MIC [6]?
**A.** 0.12 µg/mL (≈ 0.216 µM)

**Q.** What about the MIC [7] of the same compound?
**A.** 0.3 µg/mL (≈ 0.54 µM)

**Q.** And the MIC [8]?
**A.** 0.12 µg/mL (≈ 0.216 µM)
